Screening results from PubChem BioAssay.
Env fusion inh – inhibitors of HIV-1 Env-driven cell-cell fusion, primary screen, HeLa-JRFL effector, CEM21 target cells, luciferase; inhibition, % at 12.3 µM; hit rate 1.1% among 360,000;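 active means mean replicate inhibition score of at least 50 and every replicate individually at or above 50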;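 further: 0% = plate neutral controls and 100% = maraviroc near 300 nM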
N-glyco inh – increase of ERlucT glycosylation luciferase signal, primary screen, N-linked glycosylation inhibitor project, D54 ERlucT cells, luminescence, set 2; D54 ERlucT glycosylation luciferase reporter, 24 h; percent of 100 nM tunicamycin response; reporter increase, % at 12.5 µM; hit rate 0.23% among 360,000; AID 588692, 2011;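 active means mean luciferase reporter signal, scaled so untreated is 0 and the glycosylation-blocking control 100, at or above a set limit in every replicate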;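 further: luciferase carries N-glycosylation sites so blocking glycosylation raises the light; 0% = median of neutral control wells and 100% = median of 100 nM tunicamycin wells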
PfHsp90 yeast 2 – growth inhibition of PfHsp90-expressing yeast, primary screen, antimalarial PfHsp90 inhibitor project, S. cerevisiae, BacTiter-Glo luminescence, single point, set 2. inhibition, % at 9.4 µM. AID 504621, 2011. hit rate 0.32% among 310,000. BacTiter-Glo ATP, 48 h; yeast lacking PDR1 and PDR3 efflux regulators;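 active means every replicate shows inhibition above about 80%, whatever the replicate mean, limit read from the data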;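 further: 0% = DMSO neutral controls and 100% = 20 µM radicicol positive controls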
PAX8 reporter – inhibitors of PAX8-driven TPO luciferase reporter, primary screen, RMG-I cells, single concentration | SteadyGlo, 24 h | inhibition, % at 12.6 µM | hit rate 1.2% among 360,000 | AID 652154, 2013;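 active means mean replicate inhibition at least 60% with every replicate also reaching 60%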;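 further: luciferase light reporting Pax8 driven TPO promoter activity; plate controls were median of neutral control wells for no effect and mitoxantrone controls for full effect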
Arrestin-AP2 inh – inhibitors of beta-arrestin/AP2 binding, primary screen, biochemical, GPCR trafficking, flow cytometry; beta-arrestin 1 C-terminal peptide binding to AP2 beta2-adaptin appendage (human); FITC-arrestin peptide / GST-AP2 beads; AP2 beta2 appendage carries R879A mutation; inhibition, % at 10 µM; hit rate 0.31% among 340,000; AID 504490, 2011;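 active means inhibition above a set limit, near 3 SD of compounds lacking own fluorescence, cut at about 54% in these data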;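 further: plate controls were DMSO wells for no effect and 5 µM unlabelled arrestin peptide for full effect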
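system = GST-tagged AP2 beta2-adaptin appendage (R879A) on 4 µm glutathione beads | reagent = FITC-labelled arrestin peptide probe, 50 nM final | schedule = compound with beads 12 min RT, then probe 1 h RT | signal = HyperCyt-sampled flow cytometry, FL1 channel, ex 488/em 535 nm | read-out = percent response from loss of bead-bound FITC fluorescence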
Rtt109 Vps75 – inhibitors of C. albicans Rtt109/Vps75 HAT, primary screen, biochemical, ThioGlo CoA-SH fluorescence, plate reader; Histone acetyltransferase RTT109 (Candida albicans (strain SC5314 / ATCC MYA-2876)), …; hit rate 0.16% among 330,000; purified Rtt109/Vps75, 4 h; AID 540336, 2011; inhibition, % at 34.9 µM;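 active means inhibition of at least 50% in every replicate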
Target sequence (Q5AAJ8 whole entry, looked up): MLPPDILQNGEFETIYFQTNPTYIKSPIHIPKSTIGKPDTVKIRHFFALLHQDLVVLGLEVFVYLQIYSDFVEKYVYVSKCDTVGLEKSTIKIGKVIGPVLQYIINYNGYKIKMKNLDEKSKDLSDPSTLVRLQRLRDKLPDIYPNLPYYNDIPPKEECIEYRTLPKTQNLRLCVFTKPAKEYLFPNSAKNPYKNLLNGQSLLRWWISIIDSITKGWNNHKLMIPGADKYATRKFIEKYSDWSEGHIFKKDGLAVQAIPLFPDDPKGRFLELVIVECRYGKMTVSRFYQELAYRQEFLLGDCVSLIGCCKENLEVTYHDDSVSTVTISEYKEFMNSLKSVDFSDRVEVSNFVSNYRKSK
An asterisk follows results filed as active; ? = inconclusive; / = not tested or not shown; [ ] = remark or other dose. Only some compounds are listed: those with a hit (about 2.3% of all), similar ones and a draw of the others.

SMILES	Env fusion inh	N-glyco inh	PfHsp90 yeast 2	PAX8 reporter	Arrestin-AP2 inh	Rtt109 Vps75
CCC(C)(C)NC(=O)C(c1sccc1C)N(Cc1ccco1)C(=O)c1csnn1 (stereo not drawn)	55*	2	-7	-3	0	0
CO[C@@]12[C@@H]3N[C@@H]3CN1C1=C(C(=O)C(N)=C(C)C1=O)[C@@H]2COC(N)=O	63*	-10	-5	48	-10	4
CO[C@H]1CN(C)C(=O)c2ccc(NC(=O)C3CC3)cc2OC[C@@H](C)N(C(=O)c2ccccn2)C[C@H]1C	-11[16.7 µM]	/	/	-9	/	/
O=C(CCC(=O)N1CCN(S(=O)(=O)c2ccc3ccccc3c2)CC1)Nc1cc(Cl)cc(Cl)c1	85*	9	-17	48	4	3
O=C1C=CC(=O)N1c1ccc2c(c1)Cc1cc(F)ccc1-2	-3	4	116*	11	5	3
CCCNC(=O)[C@@]1(c2ccc([N+](=O)[O-])cc2)CC(=O)N(CC23CC4CC(CC(C4)C2)C3)[C@@H]1c1ccc(CO)cc1I	19[16.7 µM]	/	/	105*	/	/
COc1ccc(NC(=O)Nc2ccc3c(c2)CC(=O)N([C@H](C)CO)C[C@@H](C)[C@H](CN(C)Cc2ccc(C(=O)Nc4ccccc4N)cc2)O3)cc1	/	/	/	-22	/	/
NC(=O)/C=C\C(=O)Nc1cccc(C(F)(F)F)c1	/	?	97*	/	-34	/
Cc1ccc(OCCCC(=O)NCc2ccco2)cc1	-2	2	-42	/	-5	-1
Cc1ccc(S(=O)(=O)N2CCOCC2)cc1C(=O)OCC(=O)c1c(N)n(C)c(=O)n(C)c1=O	-6	0	3	10	10	-14
CO[C@H]1CN(C)C(=O)c2cc(C#N)ccc2OC[C@@H]2O[C@H](CC[C@H]2OC)CCN(C)C(=O)[C@H]1C	0[16.7 µM]	/	/	6	/	/
Oc1c(I)cc(I)c2cccnc12	37	-4	109*	100*	7	0
C[C@H](CO)N1C[C@H](C)[C@@H](CN(C)Cc2ccc(-c3ccccc3)cc2)Oc2ccc(NC(=O)Nc3ccc(C(F)(F)F)cc3)cc2CC1=O	34[16.7 µM]	/	/	68*	/	/
COc1ccccc1NC1=Nc2cccc3cccc1c23	-5	1	/	91*	8	/
COc1ccc(C(=O)CSc2nnc(-c3cc4ccccc4cc3O)n2Cc2ccco2)cc1	-158	33*	/	24	-1	12
CC(C)NC(=O)N(C)C[C@H]1Oc2cc(-c3ccncc3)ccc2S(=O)(=O)N([C@H](C)CO)C[C@@H]1C	-18[16.7 µM]	/	/	/	/	/
CS(=O)(=O)c1ccc(-c2cnc3c(NC=O)cc(-c4ccsc4)cn23)cc1	-24	3	/	7	/	/
O=C(O)COc1ccccc1O	-20	-2	-3	/	-3	60*
Cn1cccc1C(=O)NC(=O)COC(=O)c1ccc(S(C)(=O)=O)c([N+](=O)[O-])c1	/	-10	-5	/	-12	3
Cc1ccc(C(=O)O)cc1N1C(=O)c2cccc3c([N+](=O)[O-])ccc(c23)C1=O	7	7	-24	-1	46	8
CO[C@H]1CN(C)C(=O)c2ccc(NC(=O)c3nc4ccccc4s3)cc2OC[C@H](C)N(Cc2ccncc2)C[C@H]1C	/	/	/	-10	/	/
O=C(c1ccc(F)cc1)N1CC(=O)N2[C@H](CO)[C@@H](c3ccc(/C=C/c4ccccc4)cc3)[C@H]2C1	/	/	/	16	/	/
N=c1c2c(n(Cc3ccc(Br)cc3)c3c1CCC3)CCCC2	70*	7	-1	78*	10	10
CC(C)(COC(=O)C(c1ccccc1)c1ccccc1)CN1CCOCC1	80*	-5	-13	-3	2	4
Cc1ccccc1-c1ccc([C@H]2[C@H]3CN(C(=O)Nc4ccc(F)cc4)CC(=O)N3[C@H]2CO)cc1	/	/	/	17	/	/
SMILES	Env fusion inh	N-glyco inh	PfHsp90 yeast 2	PAX8 reporter	Arrestin-AP2 inh	Rtt109 Vps75
Cc1ccc(S(=O)(=O)N2CC3(O)CN(C(=O)OC(C)C)N(C(=O)OC(C)C)CC3(OC(=O)NC3CCCC3)C2)cc1 (stereo not drawn)	75*	-2	/	10	/	/
CCOC(=O)c1c(NC(=O)CSc2nnc(CNc3ccc(OC)cc3)n2C)sc(C)c1C	27*	0	/	20	4	-4
COc1ccc(/C=N/NC(=O)C(=O)N2CCCCCC2)cc1	-2	3	22	-11	-8	-2
COc1ccc(NC(=O)N(C)C[C@H]2OCCCC[C@H](C)Oc3ccc(NC(=O)Nc4c(C)noc4C)cc3C(=O)N([C@H](C)CO)C[C@@H]2C)cc1	-3[16.7 µM]	/	/	-2	/	/
Cc1ccc(C(=O)C[n+]2cc(-c3ccc(C)cc3)n3c2CCCCC3)cc1	68*	1	13	/	5	?
O=C(C[C@@H]1CC[C@@H]2[C@H](COC[C@H](O)CN2C(=O)c2ccc(F)cc2)O1)Nc1ccc(-c2ccccc2)cc1	23[16.7 µM]	/	/	21	/	/
O=C(O)CCc1ccc(-c2ccc(Cl)cc2)o1	-33	1	-31	/	20	30
C[C@H](CO)N1C[C@H](C)[C@H](CN(C)C(=O)Nc2ccc(C(F)(F)F)cc2)OCCCC[C@H](C)Oc2ccc(NC(=O)c3ccccc3)cc2C1=O	-14[16.7 µM]	/	/	3	/	/
Cc1noc(C)c1NC(=O)N[C@H]1C=C[C@H](CC(=O)Nc2ccccc2)O[C@@H]1CO	-10[16.7 µM]	/	/	/	/	/
